One block for each compound: values may come before it.
Tests used:
[1] = target: T1, CYP1A2 (Homo sapiens, UniProt P05177); experiment: Induction of CYP1A2-mediated 7-ethoxyresorufin O-deethylase activity in human hepatocytes at 5 uM after 10 mins by fluorescence assay relative to control; type: ADME, cell-based, Hepatocyte; conditions: probe 7-ethoxyresorufin, read-out: FC
T1 sequence (P05177 whole entry): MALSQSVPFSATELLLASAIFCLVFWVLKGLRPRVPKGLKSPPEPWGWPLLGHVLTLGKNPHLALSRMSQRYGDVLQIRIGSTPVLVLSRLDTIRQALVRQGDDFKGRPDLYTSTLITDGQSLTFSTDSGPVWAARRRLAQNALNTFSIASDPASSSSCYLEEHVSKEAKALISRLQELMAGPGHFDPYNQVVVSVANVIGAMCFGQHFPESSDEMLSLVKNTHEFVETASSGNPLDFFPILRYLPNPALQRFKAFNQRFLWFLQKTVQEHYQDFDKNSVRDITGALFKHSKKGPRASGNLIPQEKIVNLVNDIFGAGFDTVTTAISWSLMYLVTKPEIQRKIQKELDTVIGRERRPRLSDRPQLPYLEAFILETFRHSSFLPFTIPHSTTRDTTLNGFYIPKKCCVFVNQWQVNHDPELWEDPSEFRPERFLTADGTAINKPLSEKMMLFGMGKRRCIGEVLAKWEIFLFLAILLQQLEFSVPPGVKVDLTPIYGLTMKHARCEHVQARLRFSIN
Summary of the method: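 Human hepatocytes were treated for 48 h (re-dosed at 24 h), washed, then incubated with 0.5 μM ethoxyresorufin in serum-free medium for 10 min at 37 °C. Resorufin fluorescence read at Ex 530/Em 590 nm. Rate in fluorescence units/min expressed as fold over solvent control.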

[2] = tested on: CYP1A2; experiment: Induction of CYP1A2 mRNA expression in human hepatocytes at 10 uM relative to control; type: ADME, cell-based, Hepatocyte; conditions: read-out: FC
[3] = tested on: CYP1A2; experiment: Induction of CYP1A2 mRNA expression in rat hepatic microsomes at 30 mg/kg, po QD for 7 days relative to control; type: ADME, organism-based, Liver; conditions: read-out: FC
Summary of the method: (§1)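 Male rats dosed orally once daily for 7 days. Hepatic mRNA measured by Taqman and expressed as fold induction versus control animals.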

[4] = tested on: CYP1A1; experiment: Induction of CYP1A1 mRNA expression in rat hepatic microsomes at 30 mg/kg, po QD for 7 days relative to control; type: ADME, organism-based, Liver; conditions: read-out: FC; summary of the method: as §1
[5] = tested on: CYP1A2; experiment: (§2) Induction of CYP1A2 mRNA expression in rat hepatocytes at 10 uM by Taqman analysis relative to control; type: ADME, cell-based, Hepatocyte; conditions: read-out: FC
[6] = tested on: CYP1A1; experiment: (§3) Induction of CYP1A1 mRNA expression in rat hepatocytes at 10 uM by Taqman analysis relative to control; type: ADME, cell-based, Hepatocyte; conditions: read-out: FC
[7] = tested on: Cynomolgus monkey; experiment: Induction of CYP1A2 gene expression in cynomolgus monkey liver at 30 mg/kg, po QD for 7 days by Taqman analysis; type: ADME, organism-based, Macaca fascicularis; conditions: in vivo, 168 h
Summary of the method: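 Cynomolgus monkeys dosed orally at 30 mg/kg daily for 7 days. Liver CYP1A2 mRNA measured by Taqman analysis in treated animals versus vehicle-control animals.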

[8] = tested on: Cynomolgus monkey; experiment: Induction of CYP1A1 gene expression in cynomolgus monkey liver at 30 mg/kg, po QD for 7 days by Taqman analysis; type: ADME, organism-based, Macaca fascicularis; conditions: in vivo, 168 h
Summary of the method: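 Cynomolgus monkeys were dosed orally at 30 mg/kg daily. Hepatic CYP1A1 mRNA from treated livers was measured by Taqman and compared with vehicle-control animals.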

[9] = Intrinsic clearance in cynomolgus monkey liver microsomes by LC-MS/MS analysis; type: ADME, Macaca fascicularis
Summary of the method: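 Liver microsomes were prepared from control and treated cynomolgus monkeys by differential centrifugation (10 000g, then 105 000g). Compound incubated at 37 °C in 50 mM potassium phosphate pH 7.4 with an NADPH-generating system. Samples taken at 0–30 min, quenched with solvent containing internal standard, and analysed by LC–MS/MS to derive intrinsic clearance.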

[10] = tested on: Rattus norvegicus; experiment: Induction of Nqo1 gene expression in rat hepatic microsomes at 30 to 100 mg/kg, po QD for 7 days; type: organism-based, Liver; conditions: 168 h
[11] = tested on: Rattus norvegicus; experiment: Induction of CYP1A2 gene expression in rat hepatic microsomes at 30 to 100 mg/kg, po QD for 7 days; type: ADME, organism-based, Liver; conditions: 168 h
[12] = tested on: CYP1A1; experiment: Induction of CYP1A1 gene expression in rat hepatic microsomes at 30 to 100 mg/kg, po QD for 7 days; type: ADME, organism-based, Liver; conditions: read-out: FC
[13] = tested on: Rattus norvegicus; experiment: Induction of Ephx1 gene expression in rat hepatic microsomes at 30 to 100 mg/kg, po QD for 7 days; type: organism-based, Liver; conditions: 168 h
[14] = tested on: Rattus norvegicus; experiment: Induction of CYP1A2 gene expression in po dosed rat hepatic microsomes administered po QD for 7 days; type: ADME, organism-based, Liver; conditions: 168 h
Summary of the method: (§4)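 Rats dosed orally once daily for 7 days at 30–300 mg/kg/day, depending on compound. Hepatic AhR-panel gene mRNA (Cyp1a, Nqo1, Ephx1) measured and expressed as fold induction versus control animals.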

[15] = tested on: Rattus norvegicus; experiment: Induction of CYP1A1 gene expression in po dosed rat hepatic microsomes administered po QD for 7 days; type: ADME, organism-based, Liver; conditions: 168 h
Summary of the method: (§5)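 Rats received oral doses daily for 7 days: 30 and 100 mg/kg, or 30, 100 and 300 mg/kg, depending on compound. Hepatic CYP1A1 mRNA was expressed as fold induction versus control animals.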

[16] = tested on: Rattus norvegicus; experiment: Induction of Nqo1 gene expression in po dosed rat hepatic microsomes administered po QD for 7 days; type: organism-based, Liver; conditions: 168 h; summary of the method: as §4
[17] = tested on: Rattus norvegicus; experiment: Induction of Ephx1 gene expression in po dosed rat hepatic microsomes administered po QD for 7 days; type: organism-based, Liver; conditions: 168 h; summary of the method: as §4
[18] = tested on: Rattus norvegicus; experiment: Induction of CYP1A2 gene expression in rat hepatic microsomes at 30 to 300 mg/kg, po QD for 7 days; type: ADME, organism-based, Liver; conditions: 168 h; summary of the method: as §4
[19] = tested on: CYP1A1; experiment: Induction of CYP1A1 gene expression in rat hepatic microsomes at 30 to 300 mg/kg, po QD for 7 days; type: ADME, organism-based, Liver; conditions: read-out: FC; summary of the method: as §5
[20] = tested on: Rattus norvegicus; experiment: Induction of Nqo1 gene expression in rat hepatic microsomes at 30 to 300 mg/kg, po QD for 7 days; type: organism-based, Liver; conditions: 168 h; summary of the method: as §4
[21] = tested on: Rattus norvegicus; experiment: Induction of Ephx1 gene expression in rat hepatic microsomes at 30 to 300 mg/kg, po QD for 7 days; type: organism-based, Liver; conditions: 168 h; summary of the method: as §4
[22] = tested on: Rattus norvegicus; experiment: Induction of CYP1A2 mRNA expression in rat hepatic microsomes at 20 mg/kg, po QD for 4 days relative to control; type: ADME, organism-based, Liver; conditions: microsomes, 96 h
Summary of the method: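 Male CD rats (226–325 g), n = 3, given test compound by oral gavage once daily for 4 days. Vehicle was 1% w/v methylcellulose aqueous suspension (3–6 mg/mL, 5 mL/kg); target dose 15–30 mg/kg. Liver from the left lateral lobe was put in RNALater, then TRIzol extraction and cDNA conversion; Cyp1a analysed on low-density arrays.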

[23] = tested on: Rattus norvegicus; experiment: Induction of CYP1A1 mRNA expression in rat hepatic microsomes at 20 mg/kg, po QD for 4 days relative to control; type: ADME, organism-based, Liver; conditions: microsomes, 96 h
Summary of the method: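 Male CD rats, n = 3, received the compound once daily by oral gavage for 4 days in 1% methylcellulose suspension at 5 mL/kg. At necropsy a left lateral liver lobe section was stored in RNALater on ice. Tissue was TRIzol-homogenized, RNA purified, DNased and converted to cDNA. Cyp1a1 was read on low density arrays and expressed relative to control.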

[24] = tested on: Hepatocyte; experiment: as §2; type: ADME, cell-based; conditions: 10 µM
[25] = tested on: Hepatocyte; experiment: as §3; type: ADME, cell-based; conditions: 10 µM

fold induction at 10 min, 5 µM [1]: 7.7 | fold induction at 10 µM [2]: 45 | fold induction at 168 h [3]: 2 | fold induction at 168 h [4]: 35 | fold induction at 10 µM [5]: < 1 | fold induction at 10 µM [6]: < 1 | CLint scaled [9]: 11 mL/min/g | fold induction at 168 h [12]: 10000 | Activity [14]: Dose-dependent effect | Activity [15]: Dose-dependent effect | Activity [16]: Dose-dependent effect | Activity [17]: Dose-dependent effect
SMILES: CC(C)Oc1ccc(-c2nc(-c3cccc4c3cnn4CCC(=O)O)no2)cc1Cl
Activity [7]: Toxic | Activity [8]: Toxic | Activity [10]: Toxic | Activity [11]: Toxic | Activity [13]: Toxic

fold induction at 168 h [3]: 2 | fold induction at 168 h [4]: 210 | fold induction at 10 µM [5]: 2 | fold induction at 10 µM [6]: 3 | fold induction at 168 h [19]: 10000 | Activity [14]: Dose-dependent effect | Activity [15]: Dose-dependent effect | Activity [16]: Dose-dependent effect | Activity [17]: Dose-dependent effect
SMILES: CC(C)Oc1ccc(-c2nc(-c3ccc4c(c3)CCN(CCCC(=O)O)CC4)no2)cc1C#N
Activity [18]: Toxic | Activity [20]: Toxic | Activity [21]: Toxic

fold change (FC) [22]: 1 | fold change (FC) [23]: 1 | fold change (FC) [24]: 8 | fold change (FC) [25]: 32
SMILES: CC(C)Oc1ncc(-c2nc(-c3cccc4c3OCCNC4CCCC(=O)O)no2)cc1Cl (stereo in doubt; 7)
